Many of the other results were omitted from the sample, so hits are more common in it than they were.
INS promoter act: activators of insulin promoter-driven GFP, primary screen, imaging, TRM-6 cells (human fetal islet line), eGFP reporter, cell count | plate-scaled: unstimulated 0, stimulated control 100 | activation, % at 2 µM | 130,000 tested, 0.81% active;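 active = activation at 2 µM above a set limit, confirmed on inspection of the cell images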;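 note: share of cells whose green reporter signal exceeds an intensity cutoff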
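System – TRM-6 insulin promoter–eGFP reporter cells · Probe or stimulus – 0.75 µM tamoxifen as reporter inducer · Dosing – single-point 2 µM compound dose · Incubation – tamoxifen pre-incubation 15 h overnight, then compound exposure 48 h at 37 °C · Measured by – fixed-cell fluorescence microscopy, eGFP plus Hoechst · Evaluation – percent GFP-positive cells normalized to per-plate controls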
Starred values were filed as active, the others as inactive; [ ] = remark or other dose.

SMILES	INS promoter act
CCOc1ccc(N=C(NN)c2ccc3ccccc3n2)cc1	3
Cn1c(N)c(C(=O)COC(=O)CCC2CCCCC2)c(=O)n(C)c1=O	10
CS(=O)(=O)N(CC(=O)NC1CCCC1)c1ccc2c(c1)OCCO2	5
O=C(C1CCN(C2CC(=O)N(c3cccc(Cl)c3)C2=O)CC1)N1CCCC1 (configuration not stated)	7
CC1(C)NC(=O)N(CC(O)Cn2nnc3ccccc32)C1=O (configuration not stated)	0
COc1ccc(N2CCN(C(=O)CCCn3c(=O)[nH]c4cc(Cl)ccc4c3=O)CC2)cc1	-74
Cc1ccc(/C(O)=C2/C(=O)C(=O)N(CCN3CCOCC3)C2c2ccccn2)cc1 (configuration not stated)	850*
CN(Cc1ccccc1F)c1nc(-c2cccs2)nc2ccccc12	3
CC(C)NC(=O)COc1ccc(Cl)cc1Cl	6
COc1ccc(NC(=O)CN(c2cccc(C(F)(F)F)c2)S(C)(=O)=O)cc1OC	7
O=C(NCCCn1ccnc1)c1cccc(S(=O)(=O)NCc2ccccc2)c1	400*
COC(=O)CNC(=O)CN1C(=O)N(c2cccc(Cl)c2)C(N(O)C(=O)Nc2cccc(Cl)c2)C1(C)C (configuration not stated)	3
Cc1cccc(-c2nsc(SCC(=O)Nc3nccs3)n2)c1	121*
Cc1ccc(S(=O)(=O)N(CC(=O)N2CCCCC2)c2cccc(C)c2)cc1	114
COc1ccc(CCNC(=O)C(=O)N2CCCCC2)cc1OC	219
CC(NC(=O)OCc1ccccc1)C(=O)NCC(=O)NC(Cc1ccc(OC(C)(C)C)cc1)C(=O)OC(C)(C)C (configuration not stated)	7
O=[N+]([O-])c1ccc(Cc2nnc(-c3ccccc3Cl)o2)cc1	344*
COc1cccc(OC)c1OCCOc1ccccc1OC(C)C	6
CC1CCN(C(=O)CSCC(=O)Nc2nc(-c3cccs3)cs2)CC1	0
COc1ccc(N(CC(=O)NCCSCc2c(F)cccc2Cl)S(C)(=O)=O)cc1OC	7
COC(=O)c1sc(N)c(C(=O)OC)c1COC(=O)CNS(=O)(=O)c1ccc(C)c(C)c1	165
O=C(c1ccc(S(=O)(=O)c2cccc(Cl)c2)c([N+](=O)[O-])c1)N1CCN(Cc2ccccc2)CC1	-3
CCOC(=O)c1cnc(SCc2ccccc2)nc1N	106
Cc1c(NC(=O)COC(=O)CCC(=O)c2ccc(Cl)cc2)c(=O)n(-c2ccccc2)n1C	8
CCOC(=O)N1CCN(S(=O)(=O)c2ccc(OCC(=O)OC)c(Cl)c2)CC1	-3
SMILES	INS promoter act
CCCN1C(=O)c2ccc(C(=O)NCc3ccco3)cc2C1=O	-43
Cc1ccc(N(C(=O)Cn2nnc3ccccc32)C(C(=O)NCc2ccco2)c2ccc(C)o2)cc1 (configuration not stated)	-8
O=C(Nc1ccccc1)/C(=C1\CCCN1)[N+](=O)[O-]	-10
COc1ccccc1CNC(=S)Nc1ccc2nc(N3CCN(C)CC3)cc(C)c2c1	-7
CCCCc1ccc(N2C(=O)[C@@H]3C(CC(N)=O)NC4(C(=O)Nc5ccc(F)cc54)[C@@H]3C2=O)cc1 (some centres not stated)	9
CCOC(=O)C1(CC2CCCCO2)CCN(Cc2nc(C(C)C)cs2)CC1 (configuration not stated)	375*
Cc1ccccc1CN1CCc2c(OCC(=O)N3CCCc4ccccc43)cccc2C1=O	128*
COC(=O)c1c(CSc2ccc(C)c(C)c2)noc1C(=O)NCc1ccc(OC)cc1	9
CCC(=O)Nc1cccc(-n2nnnc2SCC(=O)N2CCCCC2)c1	-5
CCn1nnc(-c2ccccc2NS(=O)(=O)c2ccc(S(=O)(=O)N(C)C3CCCCC3)cc2)n1	3
CNC(=O)C1C(=S)NC(N)=C(C#N)C1c1ccccc1 (configuration not stated)	-2
CCOc1ccc(-n2c(SCC(N)=O)nc3c(c2=O)SCC3)cc1	-3
CCCCOC(=O)/C(=C\c1ccc([N+](=O)[O-])o1)NC(=O)c1ccccc1	43
CC(=O)N1N=C(c2ccncc2)OC12CCCC2	543*
CC(C)N(C)C1CCN(C(=O)Nc2ccc(Cl)c(Cl)c2)CC1	0
Cc1cc(-n2c(C)cc(C(=S)N3CCOCC3)c2C)ccc1Br	5
NC(=O)N/N=C/c1cc(Br)ccc1OC(=O)c1ccccc1	10
CCCn1cc(NC(=O)c2cc3n(n2)C(C(F)(F)F)CC(c2ccccc2)N3)cn1 (configuration not stated)	431*
CCCCN1C(=O)/C(=C/C=C2\SCCN2C)SC1=S	408*
CCOC(=O)Cc1csc(NC(=O)C(C)(C)CC)n1	9
COc1cc(OC)cc(C(=O)N[C@H](C(=O)OCC(=O)Nc2ccc(C)cc2C)C(C)C)c1	8
CN(C)S(=O)(=O)c1ccc(C(=O)Nc2nc(-c3cc4ccccc4o3)cs2)cc1	8
COc1ccc(-c2nnc(SCC(=O)Nc3ccccc3OC)o2)cc1	5
Cc1ccc(-c2nc3ccccc3c(=O)n2NC(=O)c2cccs2)cc1	3
O=C(Nc1ccccc1N1CCOCC1)c1cccnc1	8
SMILES	INS promoter act
CCCC(=O)NC(c1ccco1)c1c(O)ccc2ccccc12 (configuration not stated)	133*
CCOC(=O)c1c(NC(=O)Cc2cccs2)sc(C(=O)NC2CCCC2)c1C	3
Cc1cccc(NC2=C(NCCO)C(=O)c3ccccc3C2=O)c1	-60
COc1ccc(-c2cc(C(F)(F)F)nc(SCCC(=O)N3CCOCC3)n2)cc1	8
CCNC(=O)CC1C(=O)N(c2ccccc2)C(=O)N1CCc1ccc(OC)c(OC)c1 (configuration not stated)	286
O=C(NCc1cccnc1)C(=O)NCC1OCCN1S(=O)(=O)c1ccccc1 (configuration not stated)	7
COc1cc(OC)cc(-c2nnc(SCC(=O)Nc3cc(C)on3)o2)c1	113*
COc1cc(NC(=O)Cc2ccccc2OC)cc(OC)c1	435*
Cc1ccc(NC(=O)C2CCCN2C(=O)Oc2ccccc2)cc1C (configuration not stated)	0
O=C(NCN1C(=O)C2C3C=CC(C3)C2C1=O)Nc1nccs1 (configuration not stated)	-9
C=CCn1c(Cc2cccs2)nnc1SC/C=C/c1ccccc1	81*
Cc1cc(C)c(NC(=O)CN2C(=O)NC3(CCCCC3)C2=O)c(C)c1	-6
CC(C)CC(C(=O)NC(C)(C)C)N(CC1CCCO1)C(=O)c1snc(C(N)=O)c1N (configuration not stated)	133
O=C(CCSc1nnc(-c2ccco2)o1)N1CCOCC1	8
CCOC(=O)c1cc(-c2ccc(OC(F)F)cc2)nc2c1c(=O)[nH]c(=O)n2C	2
COc1ccccc1N1CCN(C(CNS(=O)(=O)c2ccccc2)c2cccnc2)CC1 (configuration not stated)	-10
N#CCCn1nc(-c2ccccc2)cc1-n1c(C(F)(F)F)nc2ccccc21	0
COc1cc(C(=O)NCc2nnc(SCC(=O)Nc3nccs3)o2)cc(OC)c1OC	144
O=C(NCc1ccccc1)c1ccco1	-10
O=C1c2ccccc2C(=O)N1CC(O)CN1CCOCC1 (configuration not stated)	533*
O=C(Nc1ccccc1)/C(=C\c1cccs1)NC(=O)c1ccccc1	-7
O=C(CN1CCOCC1)N1CCN(S(=O)(=O)c2ccccc2)C1c1ccccc1 (configuration not stated)	-3
CCOC(=O)C(C)Sc1ncnc2nc[nH]c12 (configuration not stated)	513*
Cc1cc(C)nc(SCc2nnc(SCC(N)=O)o2)n1	-6
CC(C)CNC(=O)CN(C)S(=O)(=O)c1ccc(F)cc1	-8
N#C/C(=C\C1=C(N2CCOCC2)C(=C\c2ccc(Cl)cc2)/CC1)C(=O)Nc1ccccc1F	614*[fluoresces]
CNc1ccccc1C(=O)OCC(C)=O	10
